Screening data deposited in PubChem BioAssay by several laboratories.
FGF22 binding: FGF22 (human) thermal shift binding | activity (Tm shift, normalised), % at 9.99 µM | AID 651658 | 340,000 compounds, 1.5% hits | Q9HCT0 | recombinant FGF22 thermal shift, SYPRO orange fluorescence; percent of sucrose octasulfate shift, DMSO zero;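 active = mean Tm shift, scaled 0 neutral to 100 positive control, at about 1.3% or above, every replicate too, limit read from the data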
VLA-4 inh: inhibition in a human VLA-4 binding assay | 330,000 compounds, 0.2% hits | inhibition, % (about 7 µM as worked out from the volumes in the protocol) | AID 2557 | VLA-4 expressing cells, ligand binding flow cytometry | P13612; in the data active = inhibition above about 50%
Target sequence (P13612 whole entry, looked up): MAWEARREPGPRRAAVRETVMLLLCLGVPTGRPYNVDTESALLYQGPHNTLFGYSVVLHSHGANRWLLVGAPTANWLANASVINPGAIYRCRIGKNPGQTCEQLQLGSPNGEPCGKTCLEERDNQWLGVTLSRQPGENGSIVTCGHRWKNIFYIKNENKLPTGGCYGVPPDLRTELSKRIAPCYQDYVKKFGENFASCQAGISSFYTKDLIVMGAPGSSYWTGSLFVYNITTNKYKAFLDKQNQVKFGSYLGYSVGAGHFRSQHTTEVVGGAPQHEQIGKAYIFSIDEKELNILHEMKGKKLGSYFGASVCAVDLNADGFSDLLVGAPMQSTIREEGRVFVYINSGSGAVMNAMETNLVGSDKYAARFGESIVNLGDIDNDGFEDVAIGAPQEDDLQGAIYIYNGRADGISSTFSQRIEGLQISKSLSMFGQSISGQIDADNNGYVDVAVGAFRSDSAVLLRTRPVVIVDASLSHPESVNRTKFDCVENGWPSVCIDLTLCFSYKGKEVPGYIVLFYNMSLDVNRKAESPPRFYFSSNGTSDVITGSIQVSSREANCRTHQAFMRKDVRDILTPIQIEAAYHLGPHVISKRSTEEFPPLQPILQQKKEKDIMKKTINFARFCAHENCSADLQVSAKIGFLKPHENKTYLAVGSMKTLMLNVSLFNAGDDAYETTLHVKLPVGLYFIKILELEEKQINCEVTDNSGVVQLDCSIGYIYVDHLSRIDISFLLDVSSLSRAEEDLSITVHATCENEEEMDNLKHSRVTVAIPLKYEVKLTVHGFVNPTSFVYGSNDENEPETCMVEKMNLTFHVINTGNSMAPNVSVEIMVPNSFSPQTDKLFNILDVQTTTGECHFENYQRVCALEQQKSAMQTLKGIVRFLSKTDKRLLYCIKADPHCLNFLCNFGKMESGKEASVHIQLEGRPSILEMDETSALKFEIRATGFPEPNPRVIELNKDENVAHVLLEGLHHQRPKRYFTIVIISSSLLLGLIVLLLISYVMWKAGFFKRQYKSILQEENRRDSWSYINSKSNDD
DAGLB inh: diacylglycerol lipase beta (human) inhibition; Q8NCG7; HEK293T DAGLB membrane lysate, EnzChek fluorogenic substrate; inhibition, % at 5.17 µM; 340,000 compounds, 0.059% hits; AID 504411; in the data active = inhibition above about 34%;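 note: 0% = enzyme with vehicle and 100% = wells lacking enzyme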
MT1-MMP act inh: MT1-MMP (human) activation inhibition; P50281; HT1080 RFP-PRO-GFP cells, GFP/RFP ratio fluorescence, overnight; percent of plate control window, DMSO zero; GFP/RFP ratio change, % at 20 µM; 360,000 compounds, 0.061% hits;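 active = GFP/RFP ratio change of at least 30% with cell ATP level not reduced by more than half and red fluorescence within 50% of control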
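Material: RFP-PRO-GFP reporter HT1080 cells. Dosing: single-point 20 µM compound, 1% DMSO. Controls: DMSO and RFP-L50D-GFP cell wells. Timing: cells overnight before dosing, compound overnight, 37 °C, 5% CO2. Measure: GFP/RFP fluorescence ratio.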
Exocytosis inh: blocks lytic granule exocytosis. TALL-104 LAMP-1 surface exposure, flow cytometry; cells stimulated with thapsigargin and PMA. inhibition, % at 10 µM. 360,000 compounds, 0.66% hits;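 active = inhibition above about 55%, limit read from the data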
ABCB6 inh MLPCN: human ABCB6 transporter inhibition; K562-ABCB6 porphyrin accumulation, flow cytometry, 1 h; stronger effect = lower value; fluorescence ratio to DMSO, % at 10 µM; 360,000 compounds, 0.19% hits;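 active = fluorescence ratio to DMSO below 75%, the collection mean minus 3 SD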;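 note: signal is porphyrin accumulated inside mitochondria; 100% equals median channel fluorescence of DMSO control wells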
Active calls of the source: *. The list is not random: actives were taken first. Their share in the collection is about 2%.

What do the screens show for `CCCNC(=O)C[C@@H]1CC[C@@H]2[C@H](COc3ccc(NC(=O)c4cc(C)on4)cc3C(=O)N2C)O1`?
FGF22 binding: 0.1

What do the screens show for `COc1ccc(S(=O)(=O)N(C)C[C@@H]2OCCCC[C@@H](C)Oc3ccc(NC(=O)Nc4cccc5ccccc45)cc3C(=O)N([C@@H](C)CO)C[C@H]2C)cc1`?
FGF22 binding: 1.3*

Results for COc1ccc(CCNCc2ccccc2N2CCCC2)cc1 ?
FGF22 binding: -0.4; VLA-4 inh: 5.5; DAGLB inh: -2.0; MT1-MMP act inh: 1.8; Exocytosis inh: 40.1; ABCB6 inh MLPCN: 101.0

What do the screens show for `O=C1CC(Cc2ccc(Cl)cc2)C(=O)N1c1ccccn1` (stereo not given)?
VLA-4 inh: 4.7; DAGLB inh: 0.3; MT1-MMP act inh: 2.1; Exocytosis inh: -1.0; ABCB6 inh MLPCN: 73.0*

How did Cn1cccc1C(=O)C(=O)Nc1ccccc1C(F)(F)F do in these assays?
FGF22 binding: 43.2*; VLA-4 inh: 0.0; DAGLB inh: -4.0; MT1-MMP act inh: 3.0; Exocytosis inh: -3.5; ABCB6 inh MLPCN: 103.0

How did COc1ccc(C=C2NC(=S)NC2=O)cc1 do in these assays?
FGF22 binding: -0.2; DAGLB inh: 0.7; MT1-MMP act inh: 0.8; Exocytosis inh: -2.9; ABCB6 inh MLPCN: 98.0

How did O=C(COC(=O)/C=C/c1cccs1)Nc1ccccc1Cl do in these assays?
FGF22 binding: 43.2*; VLA-4 inh: 3.4; DAGLB inh: -9.8; MT1-MMP act inh: -2.4; Exocytosis inh: -0.5; ABCB6 inh MLPCN: 96.0

What do the screens show for `COc1ccc(C(=O)Nc2ccc3c(c2)C(=O)N(C)C[C@@H](OC)[C@@H](C)CN[C@H](C)CO3)cc1`?
FGF22 binding: 0.0

What do the screens show for `Oc1c(Br)cc(Br)cc1C=NCc1ccc(F)cc1`?
FGF22 binding: 43.4*; VLA-4 inh: 1.7; DAGLB inh: 13.5; MT1-MMP act inh: -1.4; Exocytosis inh: 31.4; ABCB6 inh MLPCN: 95.0

How did COc1cc(/C=C/C(=O)Nc2cccc(S(=O)(=O)N3CCOCC3)c2)ccc1OCC#N do in these assays?
FGF22 binding: 4.1*; VLA-4 inh: -8.0; DAGLB inh: -4.4; MT1-MMP act inh: 10.7; Exocytosis inh: -0.1; ABCB6 inh MLPCN: 94.0

What do the screens show for `COC1(OC)N=C(N)C2(C#N)C(c3ccc(F)cc3)C12C#N` (stereo not given)?
VLA-4 inh: -5.3; DAGLB inh: -1.9; MT1-MMP act inh: 3.1; Exocytosis inh: 2.3; ABCB6 inh MLPCN: 104.0

What do the screens show for `COc1ccc(C=NNC(=O)c2ccccc2NS(=O)(=O)c2cccs2)cc1O`?
FGF22 binding: -0.1; VLA-4 inh: 9.2; DAGLB inh: 3.6; MT1-MMP act inh: 1.6; Exocytosis inh: 0.5; ABCB6 inh MLPCN: 97.0

What do the screens show for `CCN(CC)C(=O)C1=C(C)N(Cc2ccccc2)C(=O)C(CC(=O)NC2CC2)C1` (stereo not given)?
FGF22 binding: 43.8*; DAGLB inh: -0.4; MT1-MMP act inh: 4.6; Exocytosis inh: 0.5; ABCB6 inh MLPCN: 100.0

What do the screens show for `N[C@H]1CC[C@@H](CCn2cc(-c3ccccn3)nn2)O[C@H]1CO`?
FGF22 binding: 0.0

How did CCOC(=O)CSc1nc(-c2ccccc2)nc2ccc(C)cc12 do in these assays?
FGF22 binding: 43.4*; VLA-4 inh: 0.0; DAGLB inh: -3.0; MT1-MMP act inh: 1.2; Exocytosis inh: -0.3; ABCB6 inh MLPCN: 87.0

What do the screens show for `O=C1c2ccccc2C(=O)N1CSc1nnc2c3ccccc3n(CCc3ccccc3)c2n1`?
VLA-4 inh: -7.9; DAGLB inh: -3.9; MT1-MMP act inh: -2.3; Exocytosis inh: 14.0; ABCB6 inh MLPCN: 174.0

How did C[C@H]1CN([C@@H](C)CO)C(=O)c2cccc(NC(=O)c3ccncc3)c2O[C@H]1CN(C)C(=O)Nc1ccc(C(F)(F)F)cc1 do in these assays?
FGF22 binding: -0.2

What do the screens show for `CCN(Cc1ccncc1)C(=O)CCc1nnc(CCc2ccc(OC)cc2)o1`?
FGF22 binding: 43.8*; VLA-4 inh: 11.6; DAGLB inh: 0.2; MT1-MMP act inh: -1.5; Exocytosis inh: 9.4; ABCB6 inh MLPCN: 101.0

Results for O=C(O)C(Cc1c[nH]c2ccccc12)NS(=O)(=O)c1ccc(Cl)cc1 (stereo not given) ?
FGF22 binding: 43.5*; VLA-4 inh: 7.3; DAGLB inh: -0.3; MT1-MMP act inh: -2.7; Exocytosis inh: -3.1; ABCB6 inh MLPCN: 95.0

How did CCCCCc1cc(=O)oc2c(C(CCN3CCCC(C)C3)c3ccc(N(C)C)cc3)c(OC)cc(OC)c12 (stereo not given) do in these assays?
VLA-4 inh: 21.1; DAGLB inh: 4.8; MT1-MMP act inh: -7.2; Exocytosis inh: 81.1*; ABCB6 inh MLPCN: 90.0

How did Cc1cc(NC(=O)COn2nnc3ccc(S(C)(=O)=O)cc32)ccc1Br do in these assays?
FGF22 binding: 0.0; VLA-4 inh: 4.1; DAGLB inh: -1.6; MT1-MMP act inh: -2.5; Exocytosis inh: -2.2; ABCB6 inh MLPCN: 92.0

How did Cc1ccc(C(=O)NC(Cc2cccc(C(F)(F)F)c2)C(=O)O)cc1 (stereo not given) do in these assays?
FGF22 binding: 0.4; DAGLB inh: -2.2; MT1-MMP act inh: 5.8; Exocytosis inh: -3.3; ABCB6 inh MLPCN: 105.0

How did Cc1c(N=N/C(C(=O)Nc2ccccc2)=C(/O)c2ccccc2)c(=O)n(-c2ccccc2)n1C do in these assays?
FGF22 binding: 0.2; VLA-4 inh: -7.0; DAGLB inh: 1.5; MT1-MMP act inh: -23.0; Exocytosis inh: 1.3; ABCB6 inh MLPCN: 109.0

How did CC1=C(C(=O)N(C)C)CC(CC(=O)NC2CC2)C(=O)N1Cc1ccccc1 (stereo not given) do in these assays?
FGF22 binding: 0.0; DAGLB inh: -0.8; MT1-MMP act inh: 0.5; Exocytosis inh: 2.7; ABCB6 inh MLPCN: 96.0

Results for C[C@H]1CCCCO[C@@H](CN(C)C(=O)Nc2ccccc2)[C@@H](C)CN([C@@H](C)CO)C(=O)c2cc(NC(=O)Nc3ccc4c(c3)OCO4)ccc2O1 ?
FGF22 binding: 0.3

Results for CCNC(=O)C1(C)CCCN(C(=O)c2ccccc2Br)C1 (stereo not given) ?
FGF22 binding: 43.4*; MT1-MMP act inh: -2.8; Exocytosis inh: -1.5; ABCB6 inh MLPCN: 102.0

Results for COc1ccc(NC(=O)Nc2ccc3c(c2)C(=O)N([C@@H](C)CO)C[C@@H](C)[C@@H](CN(C)Cc2ccc(C(=O)Nc4ccccc4N)cc2)O3)cc1 ?
FGF22 binding: -0.3

How did NNC(=O)c1sccc1OCc1cccc(C(F)(F)F)c1 do in these assays?
FGF22 binding: 0.4; VLA-4 inh: 3.6; DAGLB inh: -4.2; MT1-MMP act inh: 6.0; Exocytosis inh: 1.0; ABCB6 inh MLPCN: 93.0

How did CC(C)CC1NC(=O)N(CCCCN2C(=O)c3ccccc3C2=O)C1=O (stereo not given) do in these assays?
FGF22 binding: 43.5*; VLA-4 inh: 3.5; DAGLB inh: -3.6; MT1-MMP act inh: 8.1; Exocytosis inh: -4.8; ABCB6 inh MLPCN: 92.0

What do the screens show for `C[C@@H]1CN([C@H](C)CO)S(=O)(=O)c2ccc(C3=CCCC3)cc2O[C@@H]1CN(C)C(=O)c1ccccc1`?
FGF22 binding: 0.0
